The nature of this data set: Metabolic stability in Sprague-Dawley rat liver microsomes assessed as parent compound remaining incubated for 1 hrs by HPLC analysis. Format: ADME, Microsome. The following applies: read-out: Stability. A digest of the protocol: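 Rat (Sprague-Dawley) activated liver microsome mix; compound incubated at 37 °C and sampled at 0, 15, 30 and 60 min. Unmetabolized parent quantified by HPLC.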

A value given as a limit tells only on which side of the number the result lay.

Data on one molecule can be found in ChEMBL document CHEMBL5149988, “Structure-Based Design of Selective Salt-Inducible Kinase Inhibitors” (J Med Chem, 2021).

Turning to `CNc1ncc2cc(-c3ccc(-c4ncccc4F)cc3Cl)c(=O)n(C[C@H]3OC[C@H](N)CO3)c2n1`, the remaining at 1 h is above 90%.
